Results from ChEMBL document CHEMBL4118285, “Synthesis and antibacterial activity of novel ketolides with 11,12-quinoylalkyl side chains” (2018).
Converted amounts (≈) assume the structure as drawn.

Experiments:
Format in all cases: functional
Staphylococcus aureus [1] = assay: Antibacterial activity against methicillin-sensitive Staphylococcus aureus ATCC 29213 by broth microdilution method
How it was run: (§1)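 MICs were determined by broth microdilution following CLSI recommendations, with clarithromycin and telithromycin run as reference antibiotics.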

Staphylococcus aureus [2] = assay: Antibacterial activity against methicillin-resistant Staphylococcus aureus ATCC 33591 by broth microdilution method
How it was run: (§2)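 MIC values were determined by broth microdilution following Clinical and Laboratory Standards Institute (CLSI) recommendations.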

[3] = system: Staphylococcus epidermidis; assay: Antibacterial activity against methicillin-sensitive Staphylococcus epidermidis ATCC 12228 by broth microdilution method; how it was run: as §1
[4] = system: Staphylococcus epidermidis; assay: Antibacterial activity against methicillin-resistant Staphylococcus epidermidis 13-3 by broth microdilution method; how it was run: as §2
Streptococcus pyogenes [5] = assay: Antibacterial activity against […] Streptococcus pyogenes 12-8 by broth microdilution method; how it was run: as §1
Streptococcus pyogenes [6] = assay: Antibacterial activity against methicillin-resistant Streptococcus pyogenes 12-1 by broth microdilution method; how it was run: as §2
Moraxella catarrhalis [7] = assay: Antibacterial activity against clarithromycin-sensitive Moraxella catarrhalis 12-1 by broth microdilution method; how it was run: as §1
Klebsiella pneumoniae = assay: Antibacterial activity against extended spectrum beta-lactamases producing Klebsiella pneumoniae ATCC 700603 by broth microdilution method; how it was run: as §1
Moraxella catarrhalis [8] = assay: Antibacterial activity against clarithromycin-resistant Moraxella catarrhalis 12-2 by broth microdilution method; how it was run: as §2
Escherichia coli = assay: Antibacterial activity against extended spectrum beta-lactamases non-producing Escherichia coli ATCC 25922 by broth microdilution method; how it was run: as §1
Pseudomonas aeruginosa = assay: Antibacterial activity against Pseudomonas aeruginosa ATCC 27853 by broth microdilution method; how it was run: as §1
Staphylococcus aureus [9] = assay: Antibacterial activity against methicillin-sensitive Staphylococcus aureus 11B122 by broth microdilution method; how it was run: as §1
Staphylococcus aureus [10] = assay: Antibacterial activity against methicillin-resistant Staphylococcus aureus 11B117 by broth microdilution method; how it was run: as §2
[11] = system: Staphylococcus epidermidis; assay: Antibacterial activity against methicillin-sensitive Staphylococcus epidermidis 11X315 by broth microdilution method; how it was run: as §2
[12] = system: Staphylococcus epidermidis; assay: Antibacterial activity against methicillin-resistant Staphylococcus epidermidis 11C176 by broth microdilution method; how it was run: as §2
Streptococcus pneumoniae [13] = assay: Antibacterial activity against erythromycin-sensitive Streptococcus pneumoniae 11G364 by broth microdilution method; how it was run: as §1
Streptococcus pneumoniae [14] = assay: Antibacterial activity against erythromycin-resistant Streptococcus pneumoniae 11 J011 by broth microdilution method; how it was run: as §2
Streptococcus pyogenes [15] = assay: Antibacterial activity against erythromycin-sensitive Streptococcus pyogenes 11L264 by broth microdilution method; how it was run: as §1
Streptococcus pyogenes [16] = assay: Antibacterial activity against erythromycin-resistant Streptococcus pyogenes 11 N369 by broth microdilution method; how it was run: as §2
Haemophilus influenzae [17] = assay: Antibacterial activity against azithromycin-sensitive Haemophilus influenzae 11P042 by broth microdilution method; how it was run: as §1
Haemophilus influenzae [18] = assay: Antibacterial activity against azithromycin-resistant Haemophilus influenzae 11Q373 by broth microdilution method; how it was run: as §2

Structure (SMILES)	MIC (Staphylococcus aureus [1]) [µg/mL]	MIC (Staphylococcus aureus [2]) [µg/mL]	MIC [3] [µg/mL]	MIC [4] [µg/mL]	MIC (Streptococcus pyogenes [5]) [µg/mL]	MIC (Streptococcus pyogenes [6]) [µg/mL]	MIC (Moraxella catarrhalis [7]) [µg/mL]	MIC (Klebsiella pneumoniae) [µg/mL]	MIC (Moraxella catarrhalis [8]) [µg/mL]	MIC (Escherichia coli) [µg/mL]	MIC (Pseudomonas aeruginosa) [µg/mL]	MIC (Staphylococcus aureus [9]) [µg/mL]	MIC (Staphylococcus aureus [10]) [µg/mL]	MIC [11] [µg/mL]	MIC [12] [µg/mL]	MIC (Streptococcus pneumoniae [13]) [µg/mL]	MIC (Streptococcus pneumoniae [14]) [µg/mL]	MIC (Streptococcus pyogenes [15]) [µg/mL]	MIC (Streptococcus pyogenes [16]) [µg/mL]	MIC (Haemophilus influenzae [17]) [µg/mL]	further results
CC[C@H]1OC(=O)[C@H](C)C(=O)[C@H](C)[C@@H](O[C@@H]2O[C@H](C)C[C@H](N(C)C)[C@H]2O)[C@](C)(OC)C[C@@H](C)C(=O)[C@H](C)[C@H]2N(CC/C=C/c3cncc4ccc(-c5ccccc5)cc34)C(=O)O[C@]12C	1 (≈ 1.15 µM)	4 (≈ 4.6 µM)	0.5 (≈ 0.575 µM)	8 (≈ 9.19 µM)	0.125 (≈ 0.144 µM)	8 (≈ 9.19 µM)	0.125 (≈ 0.144 µM)	> 256	2 (≈ 2.3 µM)	> 256	> 256										
CC[C@H]1OC(=O)[C@H](C)C(=O)[C@H](C)[C@@H](O[C@@H]2O[C@H](C)C[C@H](N(C)C)[C@H]2O)[C@](C)(OC)C[C@@H](C)C(=O)[C@H](C)[C@H]2N(CCCOc3ccc4cccnc4c3)C(=O)O[C@]12C	0.015 (≈ 0.0188 µM)	256 (≈ 321 µM)	0.03 (≈ 0.0376 µM)	> 256	0.015 (≈ 0.0188 µM)	> 256	0.015 (≈ 0.0188 µM)	128 (≈ 160 µM)	64 (≈ 80.2 µM)	16 (≈ 20.1 µM)	32 (≈ 40.1 µM)										
CC[C@H]1OC(=O)[C@H](C)[C@@H](O[C@H]2C[C@@](C)(OC)[C@@H](O)[C@H](C)O2)[C@H](C)[C@@H](O[C@@H]2O[C@H](C)C[C@H](N(C)C)[C@H]2O)[C@](C)(OC)C[C@@H](C)C(=O)[C@H](C)[C@@H](O)[C@]1(C)O [CLARITHROMYCIN]	0.12 (≈ 0.16 µM)	> 256	0.06 (≈ 0.0802 µM)	> 256	0.03 (≈ 0.0401 µM)	128 (≈ 171 µM)	0.008 (≈ 0.0107 µM)	128 (≈ 171 µM)	> 256	16 (≈ 21.4 µM)	128 (≈ 171 µM)	0.031 (≈ 0.0414 µM)	> 64	0.125 (≈ 0.167 µM)	> 64	0.031 (≈ 0.0414 µM)	64 (≈ 85.6 µM)	0.016 (≈ 0.0214 µM)	> 64	8 (≈ 10.7 µM)	MIC (Haemophilus influenzae [18]): 8 µg/mL (≈ 10.7 µM)
CC[C@H]1OC(=O)[C@H](C)C(=O)[C@H](C)[C@@H](O[C@@H]2O[C@H](C)C[C@H](N(C)C)[C@H]2O)[C@](C)(OC)C[C@@H](C)C(=O)[C@H](C)[C@H]2N(CCCNc3cnc4ccccc4c3)C(=O)O[C@]12C												0.5 (≈ 0.627 µM)	> 64	0.5 (≈ 0.627 µM)	0.5 (≈ 0.627 µM)	0.016 (≈ 0.0201 µM)	0.5 (≈ 0.627 µM)	0.031 (≈ 0.0389 µM)	64 (≈ 80.3 µM)	8 (≈ 10 µM)	MIC (Haemophilus influenzae [18]): 8 µg/mL (≈ 10 µM)
CC[C@H]1OC(=O)[C@@](C)(F)C(=O)[C@H](C)[C@@H](O[C@@H]2O[C@H](C)C[C@H](N(C)C)[C@H]2O)[C@](C)(OC)C[C@@H](C)C(=O)[C@H](C)[C@H]2N(CC/C=C/c3cnc4ccccc4c3)C(=O)O[C@]12C	0.015 (≈ 0.0185 µM)	32 (≈ 39.4 µM)	0.015 (≈ 0.0185 µM)	32 (≈ 39.4 µM)	0.015 (≈ 0.0185 µM)	16 (≈ 19.7 µM)	0.015 (≈ 0.0185 µM)	32 (≈ 39.4 µM)	16 (≈ 19.7 µM)	8 (≈ 9.85 µM)	16 (≈ 19.7 µM)										
CC[C@H]1OC(=O)[C@H](C)C(=O)[C@H](C)[C@@H](O[C@@H]2O[C@H](C)C[C@H](N(C)C)[C@H]2O)[C@](C)(OC)C[C@@H](C)C(=O)[C@H](C)[C@H]2N(CC/C=C/c3cnc4ccccc4c3)C(=O)O[C@]12C												0.125 (≈ 0.157 µM)	64 (≈ 80.6 µM)	0.062 (≈ 0.0781 µM)	0.062 (≈ 0.0781 µM)	≤ 0.004	0.031 (≈ 0.039 µM)	≤ 0.004	0.25 (≈ 0.315 µM)	1 (≈ 1.26 µM)	MIC (Haemophilus influenzae [18]): 4 µg/mL (≈ 5.04 µM)
CC[C@H]1OC(=O)[C@H](C)C(=O)[C@H](C)[C@@H](O[C@@H]2O[C@H](C)C[C@H](N(C)C)[C@H]2O)[C@](C)(OC)C[C@@H](C)C(=O)[C@H](C)[C@H]2N(CC/C=C/c3cncc4ccccc34)C(=O)O[C@]12C	0.015 (≈ 0.0189 µM)	64 (≈ 80.6 µM)	0.03 (≈ 0.0378 µM)	64 (≈ 80.6 µM)	0.015 (≈ 0.0189 µM)	64 (≈ 80.6 µM)	0.015 (≈ 0.0189 µM)	64 (≈ 80.6 µM)	32 (≈ 40.3 µM)	16 (≈ 20.2 µM)	32 (≈ 40.3 µM)										
CC[C@H]1OC(=O)[C@H](C)C(=O)[C@H](C)[C@@H](O[C@@H]2O[C@H](C)C[C@H](N(C)C)[C@H]2O)[C@](C)(OC)C[C@@H](C)C(=O)[C@H](C)[C@H]2N(CCCCc3cnc4ccccc4c3)C(=O)O[C@]12C												0.125 (≈ 0.157 µM)	64 (≈ 80.4 µM)	0.062 (≈ 0.0779 µM)	0.062 (≈ 0.0779 µM)	≤ 0.004	0.062 (≈ 0.0779 µM)	0.008 (≈ 0.0101 µM)	0.5 (≈ 0.628 µM)	0.5 (≈ 0.628 µM)	MIC (Haemophilus influenzae [18]): 4 µg/mL (≈ 5.03 µM)
